# PolyA inhibitor = inhibitors of polyadenylation in S. cerevisiae; S. cerevisiae SKY197-pL101 polyadenylation reporter, beta-gal luminescence; efflux-impaired pdr1/pdr3 knockout yeast; score 100 = 6 SD above DMSO; activity score, % at 12 µM; 300,000 compounds, 0.02% hits; AID 1875;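 active = lowest replicate activity score at least 50, where 100 means six control SD above control mean; inconclusive = lowest score under 50 but half or more replicates reach 50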;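 also: yeast exposed to compound for 9 h at 30 °C; higher score means more reporter readthrough which indicates perturbed polyadenylation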
# Calb FLC = affects C. albicans growth with fluconazole; C. albicans CaCi-2 (fluconazole-resistant clinical isolate) + fluconazole, Alamar Blue growth, 48 h; growth inhibition, % (no concentration beside the values); 300,000 compounds, 0.57% hits; AID 1979;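 active = growth inhibition above about 58% in most replicates, limit read from the data, passing the limit was not always enough; inconclusive = exactly half the replicates above a set limit; inactive = most replicates below a set limit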;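 also: all wells also contain fluconazole at 8 µg/ml as a sub-toxic cotreatment; 0% = median of DMSO wells and 100% = median of geldanamycin control wells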
# Lmaj promast = Leishmania major promastigote growth inhibition | 200,000 compounds, 9% hits | inhibition, % at 10 µM | Leishmania major promastigotes, resazurin fluorescence viability | AID 1063; in the data active = inhibition above about 50%;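 also: promastigotes grown with compound for 44 hours at 28 °C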
# NALP1 yeast inh = blocks the NALP1 inflammasome reconstituted in yeast. AID 2071. S. cerevisiae NALP1/ASC/caspase-1 growth, X-gal OD620, 72 h. 280,000 compounds, 0.61% hits. inhibition, % at 10 µM; in the data active = inhibition mostly above about 24%, no sharp cut-off; inactive = mostly below about 32%
# NALP3 yeast inh = blocks the NALP3 inflammasome reconstituted in yeast | Yeast reconstituted NLRP3/ASC/caspase-1, beta-gal luminescence, 24 h | inhibition, % at 10 µM | 330,000 compounds, 0.39% hits | AID 2825;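 active = inhibition of 50% or more; inactive = inhibition below 50%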;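 also: plate controls were induced DMSO wells for no effect and uninduced yeast grown without galactose for full effect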
# T cruzi repl = T. cruzi replication inhibition; T. cruzi beta-gal in NIH3T3, luminescence, 90 h; 300,000 compounds, 1.4% hits; inhibition, % (test concentration not listed);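 active = mean inhibition across valid replicates above about 55%, limit read from the data; inconclusive = mean below that limit but half or more replicates reach it; inactive = mean below it, under half of replicates reach it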;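 also: signal also drops with host cell toxicity which is not excluded here; 0% = plate median of DMSO wells and 100% = zero luminescence signal; higher percent means less beta-gal luminescence so fewer parasites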
#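 System – NIH/3T3 host cells with β-galactosidase reporter T. cruzi · Doses – single 50 nL compound addition per well in DMSO · Reagent – 5000 T. cruzi trypomastigotes/well · Medium – Low-serum DMEM with 2% FBS · Timing – ≥90 h infection period, 3 h prior cell attachment · Evaluation – parasite load inhibition, % · Technique – GalScreen luminescence, 60 min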
# Starred values were filed as active, the others as inactive; ? = inconclusive; · = no result given. This excerpt belongs to a sample that is enriched for hits.
SMILES,PolyA inhibitor,Calb FLC,Lmaj promast,NALP1 yeast inh,NALP3 yeast inh,T cruzi repl
C#CCOCCOCCOCCNc1nc(N2CCN(C(=O)CCCCCCCCCCNC(=O)[C@H](CO)n3cc(CCCSC)nn3)CC2)nc(N2CCN(C(=O)CCCCCCCCCCNC(=O)[C@H](CCCN=C(N)N)n3cc(C[C@@H](C)CC)nn3)CC2)n1,·,·,·,·,17,·
CCOc1cc(/C=N/n2c(COc3ccccc3)n[nH]c2=S)ccc1O,-15,3,·,-6,-19,-2
CCN(CC)CCCN1C(=O)C(O)=C(C(=O)c2cc3cccc(OC)c3o2)C1c1ccncc1 (configuration not stated),-12,28,-4,1,5,-9
S=C(NCCCc1ccccc1)Nc1ccc(Cl)cc1,-6,-43,90*,64,27,-5
Cc1cc(C(=O)COC(=O)CC2Sc3ccccc3NC2=O)c(C)n1-c1ccc(Br)cc1 (configuration not stated),-3,3,42,27,-1,-4
Cc1nc2ccccc2c(=O)n1/N=C/c1cn[nH]c1-c1ccccc1,9,-1,·,41*,1,-7
O=C(C1=C[C@@H](C2CCCCC2)C[C@@H](OCc2ccc(CO)cc2)O1)N1CCN(Cc2ccc3c(c2)OCO3)CC1,-14,17,57*,5,29,42
O=S(=O)(c1ccc(Br)cc1)c1cnc2ccccc2n1,-27,-3,84*,-8,5,-57
Cc1cc(N=NC(=O)c2ccccc2)ccc1O,·,·,86*,31,14,-6
Cc1cc(NC(=O)CCC(=O)N(Cc2ccccc2)C2(C(=O)NC3CCCCC3)CCCC2)no1,27,-8,14,-1,5,22
CNC(=S)N1N=C(c2ccc(OC)cc2)CC1c1ccccc1Cl (configuration not stated),-41,2,·,3,15,19
CCCn1c(=O)c2c(nc3n2CC(C)CN3Cc2ccccc2)n(C)c1=O (configuration not stated),-6,-8,·,-4,7,-9
Cc1cc(Br)cnc1NC(=S)Nc1ccc(F)cc1F,-9,-37,-4,0,21,3
Cc1cccnc1NC(=O)c1ccc([N+](=O)[O-])o1,7,-4,77*,35,-4,30
O=C(CSc1ccccc1)Nc1ccc(N2CCN(c3ccccc3)CC2)c(F)c1,-11,-26,-4,9,15,-9
CCCn1c(C)cc(C(=O)COC(=O)CN=C2NS(=O)(=O)c3ccccc32)c1C,0,4,55*,19,14,-6
CCn1c(SCc2nc3ccccc3s2)nnc1-c1ccccc1,-2,-2,65*,-22,8,6
COCCN(C(=O)CSc1nncn1-c1ccccc1)c1c(N)n(Cc2ccccc2)c(=O)[nH]c1=O,25,-3,54*,23,2,-13
COc1ccc(Cl)cc1C(=O)Nn1cnnc1,-23,0,·,3,9,-18
Cc1nc(C)c(-c2ccc(SCC(=O)Nc3cccc(Cl)c3C)nn2)s1,-10,-6,·,-4,21,18
CCCCn1c(SCC(=O)N(CC)C2CCS(=O)(=O)C2)nc2cc(S(N)(=O)=O)ccc21 (configuration not stated),12,9,-4,-10,3,-4
COCCCNc1nc(-c2ccc(Cl)cc2)nc2ccccc12,-5,25,·,36*,26,18
COc1cc(Oc2ccccc2)nc(N)n1,-1,-4,·,·,-2,-4
O=C(COC(=O)c1ccc2[nH]c3c(c2c1)CCCC3)Nc1ccccc1,-11,-27,88*,22,17,24
Cc1ccc(NC(=O)CCNC(=O)c2ccco2)cc1Cl,3,-13,·,6,20,-11
SMILES,PolyA inhibitor,Calb FLC,Lmaj promast,NALP1 yeast inh,NALP3 yeast inh,T cruzi repl
Cc1ccc(C(C)C)c(Oc2nnnn2-c2ccccc2)c1,-27,-10,11,-24,-91,3
Cc1ccccc1-c1nnc(Cc2ccccc2)o1,-18,-1,1,33,-4,-7
COc1ccc(CN(C(=O)Cc2cccs2)C(C(=O)NC2CCCC2)c2ccncc2)cc1 (configuration not stated),7,10,57*,0,6,66*
Cc1ccc(-n2c(O)c(C=Nc3cc(C)on3)c3ccccc3c2=O)c(C)c1,-2,2,12,32,31,-3
O=C(N/N=C/c1ccncc1)c1cc([N+](=O)[O-])cc([N+](=O)[O-])c1,23,-3,96*,20,2,30
Cc1ccccc1NS(=O)(=O)c1cc(S(C)(=O)=O)ccc1C,-3,6,54*,20,0,-12
c1ccc(Cc2noc(CN3CCCN(C4Cc5ccccc5C4)CC3)n2)cc1,-23,1,92*,9,21,48
O=C(OC(C(=O)Nc1ccc([N+](=O)[O-])cc1Br)c1ccccc1)c1ccccc1 (configuration not stated),-4,0,100*,-10,2,29
CC(C)CCn1c(Sc2nc3ccccc3o2)nc2c1c(=O)[nH]c(=O)n2C,13,35,95*,14,13,16
c1ccc2c(c1)NC1(CCCCCC1)n1c-2nc2ccccc21,2,?,28,3,41,-5
Cc1ccccc1N=C(NOCc1ccccc1)c1nonc1N,·,·,19,1,12,·
O=C(Nc1cccc(NC(=O)c2ccc([N+](=O)[O-])o2)c1)c1ccco1,8,-6,·,30,7,21
CCc1cc(=O)oc2cc(C)cc(OCC(=O)N3CCC(C(=O)NC(C)C)(c4ccccc4)CC3)c12,-19,-1,·,12,8,8
CCN1CCN(Cc2cccc(Oc3ccccc3)c2)CC1,8,7,97*,52,34,59*
Cc1cc(NC(=O)c2ccccc2-c2ccccc2)ccc1Br,27,1,80*,44,23,29
Cc1ccc(S(=O)(=O)c2c(N)n(/N=C/c3ccco3)c3nc4ccccc4nc23)cc1C,-7,-10,79*,8,18,46
COc1cccc(C(=O)NCc2ccc3c(c2)OCO3)c1OC,18,8,·,18,25,11
COc1ccc(N2CCN(C(=O)CSc3ncccc3-c3nc4ccccc4[nH]3)CC2)cc1,-2,-2,58*,7,29,23
Cc1ccc(CN(C(=O)COc2ccc(Br)cc2)C2CCS(=O)(=O)C2)o1 (configuration not stated),26,-1,·,10,-3,43
CCOC(=O)C1=C(C)N=C2c3ccccc3C(=O)C2C1c1ccc(Cl)cc1 (configuration not stated),5,-1,96*,-5,4,61*
Cn1ccsc1=NC(=O)c1ccc([N+](=O)[O-])o1,-12,45,·,7,28,60*

# High-throughput results from PubChem BioAssay.
